Results on 15 molecules are retold here after ChEMBL document CHEMBL1147829, “4-(Aminoalkylamino)-3-benzimidazole-quinolinones as potent CHK-1 inhibitors” (Bioorg Med Chem Lett, 2006).

SMILES strings stand for the structures. Active and inactive are the calls of the source. The rule behind the calls is not given here.

The subject of one experiment is MDA-MB-435. As to the kind of experiment: Cytotoxicity against human MDA-MB-435 cells. The experiment is classed as functional, cell-based. The method, boiled down: (§1)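 MDA-MB-435 cells seeded at 5×10³ per well and allowed 4 h at 37 °C under 5% CO₂. They were then exposed to the agent alone or combined with camptothecin, with DMSO as vehicle control, for 48 h. MTS was developed 4 h and read at 490 nm with medium-only background subtracted. Percent was calculated relative to DMSO-treated cells.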
Take `O=c1[nH]c2ccc(Cl)cc2c(N[C@@H]2CN3CCC2CC3)c1-c1nc2ccccc2[nH]1`: it took 80 nM to reach a half-maximal effect (EC50).

The subject of the next experiment is MDA-MB-435. As to the kind of experiment: Cytotoxicity against human MDA-MB-435 cells in presence of camptothecin. The experiment is classed as functional, cell-based. The method, boiled down: as §1
On to `O=c1[nH]c2ccc(Cl)cc2c(N[C@@H]2CN3CCC2CC3)c1-c1nc2ccccc2[nH]1`, for which the result was Active.

The target in a further experiment is T1, Serine/threonine-protein kinase Chk1 (Homo sapiens, UniProt O14757).
T1 sequence (O14757 whole entry): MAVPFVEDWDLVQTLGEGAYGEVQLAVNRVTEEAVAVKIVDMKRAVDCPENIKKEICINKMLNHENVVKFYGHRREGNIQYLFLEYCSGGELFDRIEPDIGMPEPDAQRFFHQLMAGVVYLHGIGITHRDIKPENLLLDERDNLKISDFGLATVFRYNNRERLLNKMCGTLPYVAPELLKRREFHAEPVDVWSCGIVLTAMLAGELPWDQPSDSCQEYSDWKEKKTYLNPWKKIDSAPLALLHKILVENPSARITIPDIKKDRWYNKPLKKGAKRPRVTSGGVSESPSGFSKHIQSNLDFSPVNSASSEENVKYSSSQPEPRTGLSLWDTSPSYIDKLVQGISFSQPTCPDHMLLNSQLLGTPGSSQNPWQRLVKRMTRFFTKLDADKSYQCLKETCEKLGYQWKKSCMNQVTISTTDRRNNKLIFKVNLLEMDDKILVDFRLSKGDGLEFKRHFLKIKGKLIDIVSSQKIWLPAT
As to the kind of experiment: Inhibition of CHK1.
As to `O=c1[nH]c2ccccc2c(N[C@@H]2CN3CCC2CC3)c1-c1nc2ccccc2[nH]1`, the IC50 (usually the concentration needed to halve the response being measured) stood at 7.6 nM. `O=c1[nH]c2ccc(Cl)cc2c(NC2CCNCC2)c1-c1nc2ccccc2[nH]1` displayed an IC50 of 3.3 nM. Still for that read-out and setting: as for `CCN(CC)c1c(-c2nc3ccccc3[nH]2)c(=O)[nH]c2ccccc12`, the figure is over 30000 nM. Same read-out and setting: next, `Nc1c(-c2nc3ccccc3[nH]2)c(=O)[nH]c2ccccc12`: 731 nM. `Cc1ccc2nc(O)c(-c3nc4ccccc4[nH]3)c(N[C@@H]3CN4CCC3CC4)c2c1` gave an IC50 of 0.35 nM.

Turning to `Oc1nc2ccc(Cl)cc2c(NC2CCCNC2)c1-c1nc2ccccc2[nH]1` (stereo unspecified), the IC50 was found to be 1.04 nM. Still for that read-out and setting: as for `Cc1cccc2c(N[C@@H]3CN4CCC3CC4)c(-c3nc4ccccc4[nH]3)c(O)nc12`, the figure is 138 nM. `O=c1[nH]c2ccccc2c(O)c1-c1nc2ccccc2[nH]1` came in with an IC50 of 2950 nM.

With `O=c1[nH]c2ccc(Cl)cc2c(N[C@@H]2CCNC2)c1-c1nc2ccccc2[nH]1`, the IC50 stood at 7.2 nM. This IC50 is about 410-fold lower than that of the molecule before. On the same count and under the same terms, as for `Cc1ccc2nc(O)c(-c3nc4ccccc4[nH]3)c(NC3CCNCC3)c2c1`, the figure is 3.3 nM. The molecule `O=c1[nH]c2ccccc2c(N[C@H]2CN3CCC2CC3)c1-c1nc2ccccc2[nH]1` gave an IC50 of 482 nM. For `Cc1ccc2[nH]c(=O)c(-c3nc4ccccc4[nH]3)c(NC3CCCNC3)c2c1` (stereo unspecified), the IC50 came out at 1.4 nM. `O=c1[nH]c2ccc(Cl)c(Cl)c2c(N[C@@H]2CN3CCC2CC3)c1-c1nc2ccccc2[nH]1` registered an IC50 of 21.7 nM. The same measure, in the same setting: next, `Oc1nc2ccc(Cl)cc2c(N[C@H]2CCNC2)c1-c1nc2ccccc2[nH]1`: 0.5 nM.
